MEKK3 PB1 HTS – modulators of MEKK3-MEK5 PB1 binding, primary screen, biochemical, wildtype MEKK3, multiplex bead flow cytometry, Alexa488-MEK5; Mitogen-activated protein kinase kinase kinase 3 (Homo sapiens), Q99759; bead-based flow cytometry, Alexa488-MEK5 binding to MEKK3; actives lie on both sides; 0 = blocked by unlabeled MEK5, 100 = vehicle; binding response (% of control), % at 10 µM; actives 1.4% (n = 290,000);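 active = binding response more than 3 SD above or below the average of its plate-row segment, actives on both sides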;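 also: Alexa488 bead fluorescence after subtracting the streptavidin-only scavenger bead signal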
Target sequence (Q99759 whole entry, looked up): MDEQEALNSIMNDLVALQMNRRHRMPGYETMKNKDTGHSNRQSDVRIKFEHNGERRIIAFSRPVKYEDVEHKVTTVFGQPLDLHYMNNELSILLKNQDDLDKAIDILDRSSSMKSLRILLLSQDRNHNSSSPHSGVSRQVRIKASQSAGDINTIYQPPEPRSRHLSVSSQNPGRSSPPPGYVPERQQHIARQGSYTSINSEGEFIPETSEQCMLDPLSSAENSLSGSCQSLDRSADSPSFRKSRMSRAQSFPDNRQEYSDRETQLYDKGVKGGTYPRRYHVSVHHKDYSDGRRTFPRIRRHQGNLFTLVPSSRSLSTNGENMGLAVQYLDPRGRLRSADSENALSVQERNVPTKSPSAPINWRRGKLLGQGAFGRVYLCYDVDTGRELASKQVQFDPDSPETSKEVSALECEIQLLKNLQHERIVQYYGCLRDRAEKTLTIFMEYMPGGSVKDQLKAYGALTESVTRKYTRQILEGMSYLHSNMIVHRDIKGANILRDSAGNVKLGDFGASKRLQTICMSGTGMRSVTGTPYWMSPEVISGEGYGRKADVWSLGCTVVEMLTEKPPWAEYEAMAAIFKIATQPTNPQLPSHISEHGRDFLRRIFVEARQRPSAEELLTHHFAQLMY
MEKK2mut PB1 HTS – MEK5 binding signal on mutant MEKK2 PB1, primary screen, biochemical, multiplex bead flow cytometry, Alexa488-MEK5. percent response, % at 10 µM. AID 1530, 2009. Alexa488-MEK5 binding to MEKK2 mutant. actives 0.35% (n = 290,000); in the data active = percent response above about 24%, passing the limit was not always enough
ABCB1 block – ABCB1 efflux pump inhibitors, primary screen, cell-based, multiplex, flow cytometry, ABCG2 counter-screen | CCRF-Adr cells, JC-1 efflux | actives 0.067% (n = 190,000) | inhibition, % at 6.6 µM | ATP-dependent translocase ABCB1 (Homo sapiens), P08183; in the data active = inhibition above about 40%;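 also: 0% = vehicle and 100% = reference inhibitor; higher value means more JC-1 retained so stronger ABCB1 efflux block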
MEKK2 WT-MEK5 – modulators of MEK5 binding to wildtype MEKK2, primary screen, biochemical, multiplex bead flow cytometry, Alexa488-MEK5. actives 1.1% (n = 290,000). binding response (% of control), % at 10 µM. Alexa488-MEK5 binding to MEKK2 WT; actives lie on both sides; in the data active = binding response below about 67% or above about 130%
ABCG2 block – ABCG2 efflux pump inhibitors, primary screen, multiplex with ABCB1, IgMXP3 cells, flow cytometry; Broad substrate specificity ATP-binding cassette transporter ABCG2 (Homo sapiens), Q9UNQ0; JC-1 efflux; inhibition, % at 6.6 µM; actives 0.1% (n = 190,000); AID 1325, 2008;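 active = inhibition above 80%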;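 also: 0% = DMSO and 100% = nicardipine control wells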
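Test system: IgMXP3 (ABCG2) plus far-red-tagged CCRF-Adr (ABCB1) cells / Amount: 3 million cells/mL in well / Reagent: JC-1 transporter substrate / Timing: 10 min compound exposure, 25 °C / Signal: flow cytometry, 530 nm JC-1 signal / Read-out: percent efflux inhibition, scaled nicardipine 100% to DMSO 0% / Benchmarks: nicardipine as high control, DMSO as low control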
Efflux pump inh – inhibitors of Candida efflux pumps in yeast, primary screen, S. cerevisiae, Nile Red, multiplex | AID 485275, 2010 | S. cerevisiae Candida pump triplex | actives 0.44% (n = 330,000) | inhibition, % at 10 µM;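 active = plate passing quality check with inhibition over a set limit, or well fluorescence over plate mean plus 4 SD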;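 also: Nile Red retained in pooled yeast measured as flow cytometry median fluorescence; 0% = buffer negative control and 100% = Enniatin B positive control; higher means more Nile Red kept so more efflux inhibition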
MEKK2wt confirm – modulators of MEK5 binding to wildtype MEKK2, confirmation, biochemical, single concentration, multiplex bead flow cytometry. AID 1892, 2009. Alexa488-MEK5 binding to MEKK2 WT; actives lie on both sides. shares compounds with MEKK3 PB1 HTS. actives 2.4% (n = 5,900). binding response (% of control), % at 10 µM; in the data active = binding response below about 16% or above about 210%; inactive = in between
MEKK2mut-MEK5 – mutant MEKK2 PB1-MEK5 binding signal retest – biochemical, single concentration, multiplex bead flow cytometry, confirmation. shares compounds with MEKK3 PB1 HTS. Alexa488-MEK5 binding to MEKK2 mutant. percent response, % at 10 µM. actives 2% (n = 5,900). AID 1893, 2009; in the data active = percent response mostly above about 71%, no sharp cut-off; inactive = mostly below about 38%;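 also: higher means compound restores mutant binding toward wildtype level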
MEKK3 confirm – MEKK3 wild-type PB1 binding to MEK5, inhibitors, confirmation, biochemical, bead multiplex flow cytometry, single concentration, wildtype | shares compounds with MEKK3 PB1 HTS | Alexa488-MEK5 binding to MEKK3; active compounds read low | binding response (% of control), % at 10 µM | actives 1.8% (n = 5,900);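 active = binding response below 72% of control, or above a set upper limit, though filed actives all read lower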;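 also: 100% = DMSO only wells and 0% = binding blocked by excess unlabeled MEK5; lower values mean stronger disruption of MEK5 binding to MEKK3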
* = called active by the depositor; x = no result given; [ ] = dose if it differs, or a comment. Most compounds without a hit are left out; they make up all but 2.5% or so of the library.

SMILES	MEKK3 PB1 HTS	MEKK2mut PB1 HTS	ABCB1 block	MEKK2 WT-MEK5	ABCG2 block	Efflux pump inh	MEKK2wt confirm	MEKK2mut-MEK5	MEKK3 confirm
COc1ccc(C(=O)CSc2nc(-c3ccccn3)nc(C)c2Cl)cc1	128*	23	x	114	x	0	107	6	104
O=C(/C=C/Nc1ccc(Cc2ccc(N/C=C/C(=O)C(F)(F)F)cc2)cc1)C(F)(F)F	134*	0	2	102	-4	0	103	0	102
CC(c1ccccn1)N(C)C(=O)c1ccc2nc(Cc3ccccc3F)oc2c1 (centres undefined)	106	7	x	109	x	0	x	x	x
Cc1ccc(OCc2ccc(C#N)cc2)c(C(=O)c2cc(C#N)c(=O)n(C3CC3)c2)c1	107	52*	0	115	1	0	101	-15	98
CCCN(CCC)S(=O)(=O)c1ccc(NC(=O)Cc2cccs2)cc1	100	1	-1	100	6	0	x	x	x
O=C(Nc1ccnn1C1CCN(CC2CC=CCC2)CC1)c1ccccc1 (centres undefined)	101	-2	x	104	x	x	x	x	x
O=C(NC(=S)Nc1ccccn1)c1cccc([N+](=O)[O-])c1	105	3	x	101	x	0	x	x	x
O=C(O)/C=C/C(=O)Nc1ccc(OC(F)F)cc1	107	3	0	109	-1	0	x	x	x
CC1CCCCN1c1nc2nonc2nc1N1CCCCC1C (centres undefined)	126*	6	1	97	1	0	98	-2	99
O=C(CSc1nncn1-c1ccccc1)Nc1cc(F)ccc1F	104	-1	x	102	x	0	x	x	x
COc1ccc(S(=O)(=O)N2C(=O)/C(=C3\SC(N)=NC3=O)c3ccccc32)cc1	98	-2	x	96	x	0	x	x	x
CSc1nc2ccccc2n1CC(=O)Nc1c(C)cccc1C	49*[inhibitor]	6	0	71	0	0	100	-4	97
COCC(=O)OCC(=O)Nc1ccc(Cl)cc1[N+](=O)[O-]	32*[inhibitor]	-19	0	44*[inhibitor]	3	0	99	-2	101
COc1ccc(C(=O)NCc2ccc3c(c2)cc(C)n3C)cc1	90	8	1	91	0	0	x	x	x
Cc1nc(Nc2cnc(/C=C/c3cc(C(=O)Nc4cccc(C(F)(F)F)c4)ccc3C)cn2)cc(N2CCNCC2)n1	47*[inhibitor]	10	x	136	x	0	128	15	43*
COc1ccc2[nH]c(=O)c(CN(Cc3ccccc3)C(=S)NCC3CCCO3)cc2c1 (centres undefined)	98	-12	1	85	6	0	x	x	x
CCCC(=O)N/C(N)=N/c1nc(C)c2cc(C)ccc2n1	105	9	x	107	x	0	x	x	x
C[C@H](CO)N1C[C@H](C)[C@@H](CN(C)C(=O)NC2CCCCC2)Oc2c(NC(=O)Nc3ccc(C(F)(F)F)cc3)cccc2C1=O	x	x	x	x	x	0	x	x	x
Cc1ccc(C2=NNC(=O)C(c3c[nH]c4ccccc34)C2)cc1 (centres undefined)	128*	-1	2	116	8	0	106	2	102
CC(=O)NCCCC(=O)NN1C(=S)N(Cc2ccccc2)C(=O)C1CC(=O)Nc1cccc(C)c1 (centres undefined)	82	-9	0	77	-1	0	x	x	x
O=[N+]([O-])c1ccccc1CN1CCN(Cc2ccccn2)CC1	2.0*[inhibitor]	-84	0	1.0*[inhibitor]	-1	0	97	-3	96
Cc1c(C(=O)Nc2c(F)cccc2F)sc2ncn(CC(=O)N3CCCCC3)c(=O)c12	101	-3	x	101	x	0	x	x	x
O=C(CSc1nc(-c2ccccc2)c(-c2ccccc2)[nH]1)Nc1ccc2c(c1)OCO2	146*	1	0	113	5	-1	95	-3	104
Cc1ccc(CNC(=O)Cn2c(=O)c3sccc3n(Cc3ccc([N+](=O)[O-])cc3)c2=O)cc1	163*	0	1	107	6	0	104	1	100
CCCN(CCO)C1CCN(CCc2ccccc2)CC1	97	4	x	105	x	0	x	x	x
SMILES	MEKK3 PB1 HTS	MEKK2mut PB1 HTS	ABCB1 block	MEKK2 WT-MEK5	ABCG2 block	Efflux pump inh	MEKK2wt confirm	MEKK2mut-MEK5	MEKK3 confirm
O=C(CSc1nnc(COc2ccc(Cl)cc2)o1)N1CCOCC1	92	-8	-1	91	-1	0	x	x	x
O=C(NCCN1CCN(c2cccc(Cl)c2)CC1)Nc1ccccc1	108	3	x	110	x	1	x	x	x
C(=C\c1ccccc1)/CN1CCN(C(c2ccccc2)c2ccccc2)CC1	109	14	1	165*	0	0	162	24	103
COc1ccccc1CNCC(O)(c1ccc(Cl)cc1)c1ccc(Cl)cc1	104	21	7	163*	9	0	146	25	102
Cc1ccc(C)n1-c1ccc(-c2ccnc(N)n2)cc1	147*	14	0	112	1	x	104	5	100
O=C(N/N=C1\CCc2ccccc21)c1ccccc1Cl	112	-1	1	110	7	0	x	x	x
CCOC(=O)N1CCN(CC(=O)Nc2cc(OCC)ccc2OCC)CC1	109	1	1	109	29	0	x	x	x
Cc1sc(N/N=C/c2ccco2)nc1-c1ccccc1	131*	-1	-1	98	-6	0	106	5	103
O=C(CSc1cccc[n+]1[O-])Nc1ccc(N2CCOCC2)cc1	104	0	0	104	-2	0	x	x	x
O=C1CN(C(=O)COc2ccc(Br)cc2)c2ccccc2N1	91	-7	1	97	8	0	x	x	x
FC(F)(F)c1cc(-c2ccco2)nc(NCc2cccs2)n1	122*	5	-2	106	15	0	93	-2	94

High-throughput results deposited in PubChem by NMMLSC.
